# Assay results: ChEMBL document CHEMBL1821622, “Thiazole- and imidazole-containing peptidomimetic inhibitors of protein farnesyltransferase” (Bioorg Med Chem Lett, 2011)
# Calls of active or inactive are those of the source. No cut-off for these calls is given here.
# Experiments:
# [1] = (§1) Inhibition of cell proliferation in RASMC cells after 72 hrs by Coulter Counter method; assay type: functional, cell-based, Rattus norvegicus
# Procedure, shortened: (§2)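 Rat aortic SMCs were seeded at 2 × 10^5 cells per 35 mm dish in DMEM with 10% FCS. Cells were counted after trypsinization. DMSO was at most 0.5% final. IC50 came from linear regression of log concentration vs logit.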
# [2] = (§3) Inhibition of rat recombinant FTase using Dansyl-Gly-Cys-Val-Leu-Ser-OH peptide and farnesyl-pyrophosphate substrates measured every 15 seconds for 5 mins by fluorescent assay
# RASMC [3] = assay: Inhibition of rat Ftase in RASMC cells assessed as reduction in Ras prenylation at 2 uM after 72 hrs by Western blot analysis; assay type: cell-based
# Procedure, shortened: (§4)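 Rat SMCs were seeded at 4 × 10^5 per 60 mm dish and taken through the same serum arrest and restimulation as the proliferation assay, with 72 h exposure. Cells were lysed for 30 min on ice in Tris pH 7.5/NaCl/NP-40 buffer with inhibitors and cleared at 15,000g. Protein was measured by BCA. Lysates were run on reducing SDS-PAGE and immunoblotted with anti-Ras (RAS10) using ECL. The slower band is unprenylated Ras; the faster band is prenylated Ras.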
# RASMC [4] = assay: Inhibition of rat Ftase in RASMC cells assessed as reduction of Ras prenylation at 50 to 100 uM after 72 hrs by Western blot analysis relative to control; assay type: cell-based; procedure, shortened: as §4
# RASMC [5] = assay: as §1; assay type: functional, cell-based; conditions: Rattus norvegicus; procedure, shortened: as §2
# Rattus norvegicus = species on record: Rattus norvegicus; assay: as §3
# [6] = Rattus norvegicus, RASMC, 72 h, read-out: IC50
structure (smiles),measurement,setting,value
CSCC[C@H](NC(=O)c1ccc(NC(=O)CCc2csc(N)n2)cc1-c1ccccc1C)C(=O)OC(C)C,IC50,[1]; rasmc,Not Active
CSCC[C@H](NC(=O)c1ccc(NC(=O)Cc2csc(SC)n2)cc1-c1ccccc1C)C(=O)OC(C)C,IC50,[1]; rasmc,Not Active
CSCC[C@H](NC(=O)c1ccc(NC(=O)CCc2c[nH]c(S)n2)cc1-c1ccccc1C)C(=O)O,IC50,[2],Not Active
CSCC[C@H](NC(=O)c1ccc(NC(=O)CCc2c[nH]c(S)n2)cc1-c1ccccc1C)C(=O)OC(C)C,IC50,[1]; [6],34000 nM
CSCC[C@H](NC(=O)c1ccc(NC[C@@H](N)CS)cc1-c1ccccc1)C(=O)O,IC50,[2]; read-out: IC50,9 nM
CSCC[C@H](NC(=O)c1ccc(NC(=O)Cc2csc(S)n2)cc1-c1ccccc1C)C(=O)O,IC50,[2]; read-out: IC50,538 nM
CSCC[C@H](NC(=O)c1ccc(NC(=O)Cc2csc(SC)n2)cc1-c1ccccc1C)C(=O)O,IC50,[2],Not Active
CSCC[C@H](NC(=O)c1ccc(NC(=O)CCc2csc(SC)n2)cc1-c1ccccc1C)C(=O)O,IC50,[2]; read-out: IC50,415 nM
CSCC[C@H](NC(=O)c1ccc(NC(=O)CCc2csc(S)n2)cc1-c1ccccc1C)C(=O)OC(C)C,IC50,[1]; [6],25000 nM
CSCC[C@H](NC(=O)c1ccc(NC(=O)Cc2c[nH]c(S)n2)cc1-c1ccccc1C)C(=O)OC(C)C,IC50,[1]; [6],226000 nM
CSCC[C@H](NC(=O)c1ccc(NC(=O)CCc2csc(N)n2)cc1-c1ccccc1C)C(=O)O,IC50,[2]; read-out: IC50,390 nM
CCC(C)(C)C(=O)O[C@H]1C[C@@H](C)C=C2C=C[C@H](C)[C@H](CC[C@@H]3C[C@@H](O)CC(=O)O3)[C@H]21,inhibition,RASMC [3],Active
CSCC[C@H](NC(=O)c1ccc(NC(=O)Cc2csc(N)n2)cc1-c1ccccc1C)C(=O)OC(C)C,IC50,[1]; [6],107000 nM
CSCC[C@H](NC(=O)c1ccc(NC(=O)Cc2csc(S)n2)cc1-c1ccccc1C)C(=O)OC(C)C,IC50,[1]; [6],21000 nM
CSCC[C@H](NC(=O)c1ccc(NC(=O)Cc2csc(N)n2)cc1-c1ccccc1C)C(=O)O,inhibition,RASMC [4],Dose-dependent effect
same,inhibition,RASMC [5],Dose-dependent effect
same,IC50,[2]; read-out: IC50,49 nM
same,inhibition,Rattus norvegicus,Dose-dependent effect
CSCC[C@H](NC(=O)c1ccc(NC(=O)Cc2c[nH]c(S)n2)cc1-c1ccccc1C)C(=O)O,IC50,[2]; read-out: IC50,122 nM
CSCC[C@H](NC(=O)c1ccc(NC(=O)CCc2csc(S)n2)cc1-c1ccccc1C)C(=O)O,IC50,[2]; read-out: IC50,526 nM
CSCC[C@H](NC(=O)c1ccc(NC(=O)CCc2csc(SC)n2)cc1-c1ccccc1C)C(=O)OC(C)C,IC50,[1]; rasmc,Not Active
